Measured values taken from ChEMBL document CHEMBL3112586, “Synthesis of neolignans as microtubule stabilisers” (Bioorg Med Chem, 2014).
Activity calls are given as the source filed them. The calls are words filed in the database; no cut-off is given here.

Assays:
Mus musculus [1] = test: Toxicity in Swiss albino mouse assessed as change in SGOT level at 50 mg/kg, po (reference value: 25.27 +/- 1.32 U/L); type: organism-based; parameters: dose 50 mg/kg, route oral; conditions: in vivo
MDA-MB-231 = test: Cell cycle arrest in human MDA-MB-231 cells at 5 to 30 uM after 24 hrs by propidium iodide staining-based FACS analysis; type: functional
Summary of the method: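 MDA-MB-231 grown in DMEM with 10% FBS at 37 °C, 5% CO2; 24 h treatment, then cold-PBS wash, 2 × 10⁶ cells/ml, absolute-ethanol fixation, RNase A, propidium iodide 50 µg/mL for 30 min at room temperature; flow cytometric DNA content, sub-diploid fraction scored.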

Mus musculus [2] = test: Toxicity in Swiss albino mouse assessed as change in serum protein level at 50 mg/kg, po (reference value: 1.11 +/- 0.14 mg/ml); type: organism-based; parameters: dose 50 mg/kg, route oral; conditions: in vivo
Tubulin (Homo sapiens) = Tubulin (Homo sapiens) (UniProt P68371+Q9H4B7+P0DPH7+P68366+Q13509+Q71U36+P04350+Q3ZCM7+P07437+P68363+Q9BQE3+Q6PEY2+Q13885+Q9BVA1+Q9BUF5); test: Induction of tubulin polymerization (unknown origin) at 10 to 40 uM measured every min for 1 hr; type: protein-complex assay
Summary of the method: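 Tubulin 3 mg/mL in 80 mM PIPES pH 6.9, 2 mM MgCl2, 0.5 mM EGTA, 1 mM GTP, 15% glycerol at 37 °C with test compounds at varied concentrations; turbidity at 340 nm read every min for 1 h; podophyllotoxin inhibitor and paclitaxel stabiliser references, DMSO negative control.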

Mus musculus [3] = test: Toxicity in Swiss albino mouse assessed as change in SGPT level at 50 mg/kg, po (reference value: 12.28 +/- 3.73 U/L); type: organism-based; parameters: dose 50 mg/kg, route oral; conditions: in vivo
Mus musculus [4] = test: Toxicity in Swiss albino mouse assessed as change in SGPT level at 5 mg/kg, po (reference value: 12.28 +/- 3.73 U/L); type: organism-based; parameters: dose 5 mg/kg, route oral; conditions: in vivo
MCF7 [5] = test: Cell cycle arrest in human MCF7 cells assessed as accumulation at G2 phase at 5 to 30 uM after 24 hrs by propidium iodide staining-based FACS analysis; type: functional
Summary of the method: (§1)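 MCF-7 in DMEM, 10% FBS, 37 °C, 5% CO2; treated 24 h, harvested, washed cold PBS, resuspended 2 × 10⁶ cells/ml, fixed absolute ethanol, RNase A treated, propidium iodide (50 µg/mL) 30 min room temperature; DNA content by flow cytometry; phase distribution versus untreated control.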

Mus musculus [6] = test: Toxicity in Swiss albino mouse assessed as change in serum protein level at 300 mg/kg, po (reference value: 1.11 +/- 0.14 mg/ml); type: organism-based; parameters: dose 300 mg/kg, route oral; conditions: in vivo
MCF7 [7] = test: Cytotoxicity against human MCF7 cells after 24 hrs by MTT assay; type: functional, cell-based; conditions: MCF7, 24 h
Summary of the method: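 Cells in DMEM, 10% FBS, 37 °C, 5% CO2, plated and incubated 24 h; compounds diluted in phenol-red-free DMEM with 0.5% FBS, vehicle control; after exposure, MTT (5 mg/mL stock) added 3 h, formazan dissolved in DMSO, absorbance 570 nm; IC50 derived; podophyllotoxin and tamoxifen positive controls.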

Mus musculus [8] = test: Toxicity in Swiss albino mouse assessed as change in body weight at 300 mg/kg, po (reference value: 24.5 +/- 0.76 g); type: organism-based; parameters: dose 300 mg/kg, route oral; conditions: in vivo
Mus musculus [9] = test: Toxicity in Swiss albino mouse assessed as relative lungs weight at 5 to 1000 mg/kg, po relative to control; type: organism-based; parameters: dose 5-1000 mg/kg, route oral; conditions: in vivo
Summary of the method: (§2)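 One oral dose (5–1000 mg/kg; DMSO then 0.7% carboxymethyl cellulose vehicle; controls vehicle-only) was given to groups of 6 mice (3 male, 3 female). On day 7 the animals were sacrificed and necropsied for gross pathology. Absolute and relative weights of vital organs were recorded and compared with control.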

Mus musculus [10] = test: Toxicity in Swiss albino mouse assessed as change in eosinophil count at 5 to 1000 mg/kg, po relative to control; type: organism-based; parameters: dose 5-1000 mg/kg, route oral; conditions: in vivo
Mus musculus [11] = test: Toxicity in Swiss albino mouse assessed as change in SGPT level at 1000 mg/kg, po (reference value: 12.28 +/- 3.73 U/L); type: organism-based; parameters: dose 1000 mg/kg, route oral; conditions: in vivo
Mus musculus [12] = test: Toxicity in Swiss albino mouse assessed as relative heart weight at 5 to 1000 mg/kg, po relative to control; type: organism-based; parameters: dose 5-1000 mg/kg, route oral; conditions: in vivo; summary of the method: as §2
Mus musculus [13] = test: Toxicity in Swiss albino mouse assessed as change in ALKP level at 5 mg/kg, po (reference value: 218.67 +/- 12.43 U/L); type: organism-based; parameters: dose 5 mg/kg, route oral; conditions: in vivo
MCF7 [14] = test: Cell cycle arrest in human MCF7 cells assessed as accumulation at G1 phase at 5 to 30 uM after 24 hrs by propidium iodide staining-based FACS analysis; type: functional; summary of the method: as §1
Mus musculus [15] = test: Toxicity in Swiss albino mouse assessed as absolute kidney weight at 5 to 1000 mg/kg, po relative to control; type: organism-based; parameters: dose 5-1000 mg/kg, route oral; conditions: in vivo
Mus musculus [16] = test: Toxicity in Swiss albino mouse assessed as change in cholesterol level at 5 mg/kg, po (reference value: 81.64 +/- 4.26 mg/dL); type: organism-based; parameters: dose 5 mg/kg, route oral; conditions: in vivo
MCF7 [17] = test: Cell cycle arrest in human MCF7 cells assessed as increase in sub-diploid population after 24 hrs by propidium iodide staining-based FACS analysis; type: functional; summary of the method: as §1
Mus musculus [18] = test: Toxicity in Swiss albino mouse assessed as change in creatinine level at 5 mg/kg, po (reference value: 0.63 +/- 0.18 mg/dL); type: organism-based; parameters: dose 5 mg/kg, route oral; conditions: in vivo
Mus musculus [19] = test: Toxicity in Swiss albino mouse assessed as change in RBC count at 300 mg/kg, po (reference value: 5.43 +/- 0.27 million/mm'3); type: organism-based; parameters: dose 300 mg/kg, route oral; conditions: in vivo
Mus musculus [20] = test: Toxicity in Swiss albino mouse assessed as change in total haemoglobin level at 50 mg/kg, po (reference value: 11.39 +/- 0.84 g/dL); type: organism-based; parameters: dose 50 mg/kg, route oral; conditions: in vivo
Mus musculus [21] = test: Toxicity in Swiss albino mouse assessed as absolute lungs weight at 5 to 1000 mg/kg, po relative to control; type: organism-based; parameters: dose 5-1000 mg/kg, route oral; conditions: in vivo

`CCOC(=O)/C=C/c1ccc(O)c(/C(=C/c2ccc(O)cc2)C(=O)OCC)c1` was tested, and the Activity (Mus musculus [1]) was 34.34 U/L, the Activity (MDA-MB-231) was “inactive” and the Activity (Mus musculus [2]) was 0.94 mg/mL. The Activity (Tubulin (Homo sapiens)) was “Active”, the Activity (Mus musculus [3]) was 12.52 U/L and the Activity (Mus musculus [4]) was 13.15 U/L. The Activity (MCF7 [5]) was “Active”, the Activity (Mus musculus [6]) was 0.92 mg/mL and the IC50 (MCF7 [7]) was 12 µM. For the same compound, the Activity (Mus musculus [8]) was 25 g, the Activity (Mus musculus [9]) was “Non-toxic” and the Activity (Mus musculus [10]) was “Non-toxic”. The Activity (Mus musculus [11]) was 21.95 U/L, the Activity (Mus musculus [12]) was “Non-toxic” and the Activity (Mus musculus [13]) was 227.47 U/L. The Activity (MCF7 [14]) was “inactive”, the Activity (Mus musculus [15]) was “Non-toxic” and the Activity (Mus musculus [16]) was 75.94 mg/dL. The Activity (MCF7 [17]) was “Dose-dependent effect”, the Activity (Mus musculus [18]) was 1.05 mg/dL and the Activity (Mus musculus [19]) was 5.11 million/mm3. The Activity (Mus musculus [20]) was 10.67 g/dL and the Activity (Mus musculus [21]) was “Non-toxic”.
